ChEMBL document CHEMBL1132412, “Antagonists of the platelet P2T receptor: a novel approach to antithrombotic therapy” (J Med Chem, 1999)

What was measured:
[1] = Platelet P2T receptor antagonist activity in human platelet assay; format: functional
Procedure, shortened: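 Human washed platelets in modified Tyrode buffer, stimulated to aggregate with ADP; aggregation followed turbidimetrically. Inhibition measured across a concentration range, pIC50 calculated from the concentration-response. Mean of four determinations (nine for one compound).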

Rattus norvegicus = species: Rattus norvegicus; assay: Recovery of ADP-induced platelet aggregation 20 minutes post dose. mean of four determinations and spread of results; format: functional
Procedure, shortened: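 Anesthetized rat; ADP-induced platelet aggregation measured 20 min after dosing to gauge recovery of aggregation (functional kinetics). Mean of four determinations, with spread of results.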

| Log IC50 [1] | SMILES | Recovery of ADP-induced platelet aggregation (Rattus norvegicus) [%] |
| --- | --- | --- |
| -3.5 | Nc1ncnc2c1ncn2[C@@H]1O[C@H](COP(=O)(O)OP(=O)(O)C(Cl)(Cl)P(=O)(O)O)[C@@H](O)[C@H]1O |  |
| -6.53 | CCSc1nc(N)c2ncn([C@@H]3O[C@H](COP(=O)(O)OP(=O)(O)C(Cl)(Cl)P(=O)(O)O)[C@@H](O)[C@H]3O)c2n1 |  |
| -3.5 | Nc1ncnc2c1ncn2[C@@H]1O[C@H](COP(=O)(O)OP(=O)(O)C(F)(F)P(=O)(O)O)[C@@H](O)[C@H]1O |  |
| -8.16 | CCCSc1nc(N)c2ncn([C@@H]3O[C@H](COP(=O)(O)OP(=O)(O)C(F)(F)P(=O)(O)O)[C@@H](O)[C@H]3O)c2n1 |  |
| -9.48 | CCCSc1nc(NCC(F)(F)F)c2ncn([C@@H]3O[C@H](COP(=O)(O)OP(=O)(O)C(Cl)(Cl)P(=O)(O)O)[C@@H](O)[C@H]3O)c2n1 | 10 |
| -9.42 | CCCSc1nc(NCCSC)c2ncn([C@@H]3O[C@H](COP(=O)(O)OP(=O)(O)C(Cl)(Cl)P(=O)(O)O)[C@@H](O)[C@H]3O)c2n1 | 33 |
| -8.02 | COCCNc1nc(SCCC(F)(F)F)nc2c1ncn2[C@@H]1O[C@H](COP(=O)(O)OP(=O)(O)C(Cl)(Cl)P(=O)(O)O)[C@@H](O)[C@H]1O | 64 |
| -9.14 | O=P(O)(OC[C@H]1O[C@@H](n2cnc3c(NCC(F)(F)F)nc(SCCC(F)(F)F)nc32)[C@H](O)[C@@H]1O)OP(=O)(O)C(Cl)(Cl)P(=O)(O)O | 6 |
| -8.87 | Nc1nc(SCCC(F)(F)F)nc2c1ncn2[C@@H]1O[C@H](COP(=O)(O)OP(=O)(O)C(Cl)(Cl)P(=O)(O)O)[C@@H](O)[C@H]1O |  |
| -7.81 | CCCSc1nc(NCCOC)c2ncn([C@@H]3O[C@H](COP(=O)(O)OP(=O)(O)C(Cl)(Cl)P(=O)(O)O)[C@@H](O)[C@H]3O)c2n1 | 48 |
| -8.6 | CCCSc1nc(N)c2ncn([C@@H]3O[C@H](COP(=O)(O)OP(=O)(O)C(Cl)(Cl)P(=O)(O)O)[C@@H](O)[C@H]3O)c2n1 | 93 |
| -9.35 | CSCCNc1nc(SCCC(F)(F)F)nc2c1ncn2[C@@H]1O[C@H](COP(=O)(O)OP(=O)(O)C(Cl)(Cl)P(=O)(O)O)[C@@H](O)[C@H]1O [CANGRELOR] | 79 |
